Test results: article PMC9890357 (Food Science of Animal Resources, 2023)
No end group written: not given here.

Columns and labels:
[1] = synthetic ACE inhibitor drugs; ref Lee and Hur, 2017; cited from earlier work
[2] = test system: ACE; conditions: peptides with C-terminal Tyr residues; ref Chen et al., 2009; Erdmann et al., 2006; Ko et al., 2012; Liu et al., 2021; Yu et al., 2019; cited from earlier work
[3] = target: ACE (angiotensin I-converting enzyme) (Homo sapiens, UniProt P12821); test: ACE inhibition activity; assay type: biochemical
In short: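 Commercial ACE kit-WST run according to the manufacturer's protocol. The test compound was a peptide purified from an alcalase hydrolysate of velvet antler (<5 kDa ultrafiltration fraction, then Sephadex G-25, then reverse-phase HPLC) and lyophilized. Results are reported as mean±SD. Groups were compared by one-way ANOVA with Duncan's multiple range test, with significance at p<0.05.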

Chain of ACE (angiotensin I-converting enzyme) (P12821 30-1306, species assumed): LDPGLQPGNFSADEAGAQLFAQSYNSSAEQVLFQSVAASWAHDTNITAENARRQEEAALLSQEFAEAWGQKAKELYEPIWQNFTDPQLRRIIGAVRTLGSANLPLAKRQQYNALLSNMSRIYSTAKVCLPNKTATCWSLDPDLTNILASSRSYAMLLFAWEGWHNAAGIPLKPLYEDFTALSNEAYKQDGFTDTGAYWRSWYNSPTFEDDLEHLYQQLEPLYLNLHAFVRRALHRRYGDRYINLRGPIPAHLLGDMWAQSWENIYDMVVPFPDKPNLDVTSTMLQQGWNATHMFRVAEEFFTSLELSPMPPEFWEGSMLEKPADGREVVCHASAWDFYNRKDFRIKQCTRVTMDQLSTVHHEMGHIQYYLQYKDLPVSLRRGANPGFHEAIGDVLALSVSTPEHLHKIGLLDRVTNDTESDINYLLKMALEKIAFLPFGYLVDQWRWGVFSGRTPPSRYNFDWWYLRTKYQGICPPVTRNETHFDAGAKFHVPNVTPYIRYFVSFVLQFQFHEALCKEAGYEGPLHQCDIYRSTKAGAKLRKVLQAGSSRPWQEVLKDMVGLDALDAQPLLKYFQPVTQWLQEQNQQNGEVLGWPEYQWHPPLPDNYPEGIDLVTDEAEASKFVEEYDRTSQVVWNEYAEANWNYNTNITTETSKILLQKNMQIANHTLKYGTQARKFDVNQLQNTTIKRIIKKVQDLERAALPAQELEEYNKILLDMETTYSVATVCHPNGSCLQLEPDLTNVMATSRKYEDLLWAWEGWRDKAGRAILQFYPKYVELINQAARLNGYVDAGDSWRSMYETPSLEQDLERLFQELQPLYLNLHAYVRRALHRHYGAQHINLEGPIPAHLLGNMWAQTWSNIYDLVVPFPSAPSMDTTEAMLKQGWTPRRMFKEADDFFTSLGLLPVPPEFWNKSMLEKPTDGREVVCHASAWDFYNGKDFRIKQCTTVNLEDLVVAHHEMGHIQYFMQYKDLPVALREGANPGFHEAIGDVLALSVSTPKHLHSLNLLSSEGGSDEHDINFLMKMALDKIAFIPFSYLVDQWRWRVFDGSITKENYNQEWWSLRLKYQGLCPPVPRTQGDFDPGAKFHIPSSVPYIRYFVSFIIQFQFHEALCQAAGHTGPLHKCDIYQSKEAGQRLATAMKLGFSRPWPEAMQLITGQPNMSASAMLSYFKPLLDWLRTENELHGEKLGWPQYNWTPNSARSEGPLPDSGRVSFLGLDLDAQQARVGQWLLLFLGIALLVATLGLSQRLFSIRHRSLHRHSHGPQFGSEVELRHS

CCOC(=O)[C@H](CCc1ccccc1)N[C@@H](C)C(=O)N1CCC[C@H]1C(=O)O [enalapril]
side effects [1]: headaches, insomnia, fatigue, and increased blood potassium levels

Ile-Tyr
ACE inhibitory activity (in words) [2]: potent ACE inhibitory activities

CCOC(=O)[C@H](CCc1ccccc1)N[C@H]1CCc2ccccc2N(CC(=O)O)C1=O [benazepril]
side effects [1]: headaches, insomnia, fatigue, and increased blood potassium levels

C[C@H](CS)C(=O)N1CCC[C@H]1C(=O)O [captopril]
side effects [1]: headaches, insomnia, fatigue, and increased blood potassium levels

Val-Tyr
ACE inhibitory activity (in words) [2]: potent ACE inhibitory activities

Arg-Val-Tyr
ACE inhibitory activity (in words) [2]: potent ACE inhibitory activities

Met-Tyr
ACE inhibitory activity (in words) [2]: potent ACE inhibitory activities

DNRYY [DNRYY, Asp-Asn-Arg-Tyr-Tyr]
IC50 [3]: 3.72 µM
inhibition at 1.75 µM ([3]; read-out: ACE inhibition): 23.6%
inhibition at 3.5 µM ([3]; read-out: ACE inhibition): 48.1%
inhibition at 7 µM ([3]; read-out: ACE inhibition): 69.8%
inhibition at 14 µM ([3]; read-out: ACE inhibition): 89.5%
